Reference: ChEMBL document CHEMBL1124174, “Substituted benzamides. 1. Potential nondopaminergic antagonists of chemotherapy-induced nausea and emesis” (J Med Chem, 1988)
“And” between values parts separate entries of the source, which are not always exact repeats. Equal values may be shown once.

Tests used:
[1] = biological target: D(2) dopamine receptor (Canis lupus familiaris) (UniProt Q9GJU1); assay: In vivo antagonism activity against dopamine D2 receptor was measured as emesis in dog when administered subcutaneously; format: functional, organism-based
[2] = biological target: D(2) dopamine receptor (Rattus norvegicus, UniProt P61169); assay: In vitro antagonistic activity against Dopamine receptor D2 was evaluated for the inhibition of [3H]spiperone binding
Method in brief: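 Rat striatal membranes were prepared by differential centrifugation in 50 mM Tris pH 7.4 at 4 °C. Membrane protein (10 mg) was incubated 15 min at 37 °C with 0.1 nM [3H]spiperone and varying competitor concentrations. Buffer: 50 mM Tris HCl pH 7.5, 0.1% ascorbic acid, pargyline, 120 mM NaCl, 5 mM KCl, 2 mM CaCl2, 1 mM MgCl2. (+)-Butaclamol defined nonspecific binding. Bound ligand was collected by filtration and scintillation counted. IC50 by log-logit regression.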

[3] = tested on: Mustela putorius furo; assay: In vivo antagonism of cisplatin-induced emesis in ferret measured as emetic episodes, twice the dose of 3 mg/kg and in 3 ferrets; format: functional
Method in brief: (§1)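 Nonfasted castrated male Fitch ferrets (1–1.5 kg) had jugular catheters implanted ≥48 h earlier under anesthesia. Compounds or saline were given iv twice, 5 min before and 90 min after cisplatin (12 mg/kg iv; 12 mg/mL in warm 0.9% saline). Emesis was observed up to 4 h; events within 1 min counted as one episode. Results were given as mean emetic episodes and % protection versus a pooled historical/concurrent control. t test versus saline.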

[4] = tested on: Mustela putorius furo; assay: In vivo antagonism of cisplatin-induced emesis in ferret measured as emetic episodes, twice the dose of 1 mg/kg and in 3 ferrets; format: functional; method in brief: as §1
[5] = tested on: Mustela putorius furo; assay: In vivo antagonism of cisplatin-induced emesis in ferret measured as percentage protection for twice the dose of 1 mg/kg and in 3 ferrets; format: functional; method in brief: as §1
[6] = tested on: Mustela putorius furo; assay: In vivo antagonism of cisplatin-induced emesis in ferret measured as percentage protection for twice the dose of 3 mg/kg and in 3 ferrets; format: functional; method in brief: as §1
[7] = biological target: D(2) dopamine receptor (Rattus norvegicus) (UniProt P61169); assay: In vivo antagonism activity against D2 receptor was measured as stereotypy in rat when administered subcutaneously; format: functional, organism-based
Method in brief: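 Male Long Evans rats (275 g) were dosed sc in dilute aqueous HCl (pH 4.5-5.5) 30 min before apomorphine (1 mg/kg sc).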

[8] = biological target: D(2) dopamine receptor (Rattus norvegicus) (UniProt P61169); assay: In vivo antagonistic activity against dopamine D2 receptor was measured as catalepsy in rat when administered subcutaneously; format: functional, organism-based
Method in brief: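 Male Long Evans rats (275 g) received graded sc doses in dilute aqueous HCl (pH 4.5-5.5). They were observed 180 min for catalepsy, scored when the animal stayed stationary ≥15 s on a four-cork template.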

[9] = tested on: Canis familiaris; assay: In vivo antagonism of cisplatin-induced emesis in dog measured as emetic episodes, twice the dose of 1 mg/kg in 2 dogs; format: functional, Canis lupus familiaris
Method in brief: (§2)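 Nonfasted mature male or female beagles were dosed sc twice, 30 min before and 120 min after cisplatin (3 mg/kg iv; 3 mg/mL in warm 0.9% saline, used immediately). Emesis was observed up to 5 h; events within 2 min counted as one episode. Results were given as mean emetic episodes and % protection versus a dynamic control (historical and concurrent saline means pooled). t test versus saline.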

[10] = tested on: Canis familiaris; assay: In vivo antagonism of cisplatin-induced emesis in dog measured as percentage protection for twice the dose of 1 mg/kg in 2 dogs; format: functional, Canis lupus familiaris; method in brief: as §2

D(2) dopamine receptor (Rattus norvegicus), sequence (P61169 whole entry): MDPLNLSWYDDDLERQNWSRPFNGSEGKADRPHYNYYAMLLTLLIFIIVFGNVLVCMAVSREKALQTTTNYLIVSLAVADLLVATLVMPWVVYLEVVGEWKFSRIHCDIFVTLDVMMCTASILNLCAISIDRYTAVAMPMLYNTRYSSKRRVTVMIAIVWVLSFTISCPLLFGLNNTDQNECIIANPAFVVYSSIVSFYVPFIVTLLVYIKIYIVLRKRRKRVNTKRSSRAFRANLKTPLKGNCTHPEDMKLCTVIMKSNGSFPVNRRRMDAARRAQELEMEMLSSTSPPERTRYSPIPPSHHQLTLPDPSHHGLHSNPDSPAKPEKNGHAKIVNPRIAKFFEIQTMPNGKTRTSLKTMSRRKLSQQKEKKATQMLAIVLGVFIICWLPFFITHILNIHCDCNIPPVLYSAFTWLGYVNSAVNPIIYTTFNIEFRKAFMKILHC
D(2) dopamine receptor, sequence (P61169 whole entry): as above
D(2) dopamine receptor (Canis lupus familiaris), sequence (Q9GJU1 whole entry): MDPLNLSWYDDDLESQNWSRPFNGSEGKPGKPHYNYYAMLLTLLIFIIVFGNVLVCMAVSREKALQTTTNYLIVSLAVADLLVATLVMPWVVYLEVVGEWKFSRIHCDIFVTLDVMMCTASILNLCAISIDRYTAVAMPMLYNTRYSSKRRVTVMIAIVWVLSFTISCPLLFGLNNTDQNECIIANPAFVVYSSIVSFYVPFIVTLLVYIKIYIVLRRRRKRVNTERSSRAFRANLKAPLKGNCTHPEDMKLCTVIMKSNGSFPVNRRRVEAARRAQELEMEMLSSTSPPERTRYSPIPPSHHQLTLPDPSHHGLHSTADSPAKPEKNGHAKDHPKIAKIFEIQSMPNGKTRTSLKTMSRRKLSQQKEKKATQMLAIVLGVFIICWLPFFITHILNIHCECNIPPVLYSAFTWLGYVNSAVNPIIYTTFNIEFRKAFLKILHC

Row | Structure (SMILES) | IC50 [2] [nM] | ED50 [7] [mg/kg] | ED50 [1] [mg/kg] | Emetic episodes [3] | Emetic episodes [4] | Protection [5] [%] | Protection [6] [%] | ED50 [8] [mg/kg] | Protection [4] [%] | Emetic episodes [9] | Protection [10] [%] | Protection ([5]; 1 mg/kg) | Emetic episodes ([3]; 3 mg/kg)
1 | CCN(CC)CCNC(=O)c1cc(Cl)c(N)cc1OC(C)C(C)O (stereo in doubt; 8h) |  | > 40 | > 3 |  |  |  |  | > 40 |  |  |  |  | 
2 | CCN(CC)CCNC(=O)c1cc(Cl)c(N)cc1OC[C@@H](C)O (stereo in doubt; 8f) |  | > 40 | > 3 |  |  |  |  | > 40 |  |  |  |  | 
3 | C=CCN1CCCC1CNC(=O)c1cc2nn[nH]c2cc1O (configuration not stated) |  | > 40 | > 3 | 8 |  |  | 0 | > 40 |  |  |  |  | 
4 | CCN(CC)CCNC(=O)c1cc(Cl)c(N)cc1OCC1CO1 (configuration not stated) | > 1000 | > 40 | > 3 | 4.7 |  |  | 44 | > 40 |  |  |  |  | 
5 | CCN(CC)CCNC(=O)c1cc(Cl)c(N)cc1OCc1ccccc1 | > 1000 | > 40 | > 1 |  |  |  |  | > 40 |  |  |  |  | 
6 | CCN(CC)CCNC(=O)c1cc(Cl)c(N)cc1OC(C)C(C)O (stereo in doubt; 8g,h) |  | > 40 |  |  |  |  |  | > 40 |  |  |  |  | 
7 | CCN(CC)CCNC(=O)c1cc(Cl)c(N)cc1OCC(C)(C)O | > 1000 | > 40 | > 3 | 1.3 | 3 |  |  | > 40 |  |  |  | 84% and 57% | 
8 | CCN(CC)CCN(C)C(=O)c1cc(Cl)c(N)cc1O.Cl | > 1000 | > 40 | > 3 | 5 |  |  | 30 | > 40 |  |  |  |  | 
9 | CCN(CC)CCNC(=O)c1cc(Cl)c(N)cc1OCCOC | > 1000 | > 40 | > 3 |  |  |  |  | > 40 |  | 1.5 | 88 |  | 1.7 and 5
10 | CCN(CC)CCNC(=O)c1cc(Cl)c(N)cc1OC1CCCC[C@@H]1O (some centres not stated) | > 1000 | > 40 | > 3 | 3 |  |  | 60 | > 40 |  | 4 | 66 |  | 

Second part, led by results:

Row | IC50 [2] [nM] | ED50 [7] [mg/kg] | Structure (SMILES) | ED50 [1] [mg/kg] | Emetic episodes [3] | Emetic episodes [4] | Protection [5] [%] | Protection [6] [%] | ED50 [8] [mg/kg] | Protection [4] [%] | Emetic episodes [9] | Protection [10] [%] | Protection ([5]; 1 mg/kg) | Emetic episodes ([3]; 3 mg/kg)
11 | > 1000 | > 40 | CCN(CC)CCNC(=O)c1cc(Cl)c(N)cc1OCCOCCOC | > 3 | 1.7 | 4.3 | 39 | 76 | > 40 |  |  |  |  | 
12 | > 1000 | > 40 | C=CCN1CCCC1CNC(=O)c1cc2nn[nH]c2cc1OC(C)C(C)=O (configuration not stated) | > 3 | 5.7 |  |  | 21 | > 40 |  |  |  |  | 
13 | > 1000 | > 40 | CCN(CC)CCC[S+]([O-])c1cc(Cl)c(N)cc1OC (configuration not stated) | > 1 | 2 |  |  | 70 | > 40 |  |  |  |  | 
14 | > 1000 | > 40 | CCN(CC)CCNC(=O)c1cc(Cl)c(N)cc1OCC1OCCO1 | > 3 | 2.3 | 4 |  | 67 | > 40 | 43 |  |  |  | 
15 | > 1000 | > 40 | CCN(CC)CCN(C)C(=O)c1cc(Cl)c(N)cc1OC | > 3 | 8.7 |  |  | 0 | > 40 |  |  |  |  | 
16 | > 1000 |  | CCN1CCCNC(=O)c2cc(Cl)c(N)cc2OCCOCC1 | > 3 | 11.7 |  |  | 0 | > 40 |  |  |  |  | 
17 | > 1000 | > 40 | CCN(CC)CCNC(=O)c1cc(Cl)c(N)cc1OCC1CCCO1 (configuration not stated) | > 3 | 3.3 |  |  | 54 | > 40 |  |  |  |  | 
18 | 7.7 | 10 | CCN1CCCCCOc2cc(N)c(Cl)cc2C(=O)NCCC1 | > 3 | 2.3 |  |  | 67 | > 40 |  |  |  |  | 
19 | > 1000 | > 40 | C=CCC(Oc1cc(N)c(Cl)cc1C(=O)NCCN(CC)CC)C(C)=O (configuration not stated) | > 3 | 2.3 | 1.7 |  | 68 | > 40 | 76 | 6 | 52 |  | 
